The source of these data is article PMC5784828 (Biochemical and biophysical research communications, 2018).

The subject of the assay is MDA-MB-231 cells. Description: Scratch cell migration assay. The format is cell-based. As to conditions: 1 μM, MDA-MB-231, 18 hr. Put shortly:
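MDA-MB-231 cells were grown at 37°C, 5% CO2, in high-glucose DMEM with 10% FBS, L-glutamine, penicillin/streptomycin and 15 mM HEPES. A scratch was made in a confluent monolayer, then test compound or 1% DMSO (solvent control) was added in normal growth medium. The same scratch area was photographed at 0 and 18–24 hr. Duplicate or single wells; four independent experiments; images representative.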

Molecules are shown by their SMILES.

For `CN(C)Cc1cccc(N/C(=C2\C(=O)Nc3cc(C(N)=O)ccc32)c2ccccc2)c1` [BIX02188], the “Effect on scratch healing (cell migration)” value is given as “showed inhibition of scratch healing”.
